Rad51 HR inh: Rad51 (human) homologous recombination inhibition. Q06609. hRad51 DNA strand exchange, fluorescence dequenching. inhibition, % at 10 µM. actives 0.085% (n = 200,000). AID 1385;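 active = inhibition above 40% at the single screening dose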
Target sequence (Q06609 whole entry, looked up): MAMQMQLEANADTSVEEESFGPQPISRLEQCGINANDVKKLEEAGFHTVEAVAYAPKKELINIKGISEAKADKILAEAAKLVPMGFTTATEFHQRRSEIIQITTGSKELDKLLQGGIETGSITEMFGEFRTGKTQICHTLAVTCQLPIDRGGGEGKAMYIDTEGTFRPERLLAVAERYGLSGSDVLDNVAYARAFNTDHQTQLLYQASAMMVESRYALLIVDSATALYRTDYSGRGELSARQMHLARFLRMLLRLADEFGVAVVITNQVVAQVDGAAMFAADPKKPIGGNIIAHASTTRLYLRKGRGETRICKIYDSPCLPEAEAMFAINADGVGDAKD
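System: human Rad51 nucleoprotein filaments preassembled on unlabelled ssDNA. Reagent: labelled 47-mer dsDNA for strand exchange. Schedule: 30-min compound preincubation and 15-min exchange, both room temperature. Measured by: FRET fluorescence dequenching, excitation 485 nm, emission 520 nm. Read-out: Fluorescence-based percent inhibition, control- and blank-normalised. Benchmarks: plate controls and plate blanks.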
Cl transport mod: modulators of human KCC2 chloride dependent transport | AID 1456 | actives 2.2% (n = 190,000) | Q9H2X9 | B-score of Tl+ flux slope (higher = more flux/activation; lower = inhibition) at 10 µM | KCC2 cells, thallium flux FluoZin-2 fluorescence;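 active = thallium flux slope and its plate-corrected score both differing from the plate sample mean at a set confidence after two filtering rounds, in either direction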;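 note: slope of fluorescence scaled to starting intensity during 10 to 20 s after thallium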
CHT block: inhibits the human high affinity choline transporter; CHT-expressing cells, membrane potential dye, choline response; stronger effect = lower value; B-score at 10 µM; actives 0.86% (n = 310,000); AID 488975;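 active = B-score over 3 SD under the library average, and starting fluorescence ratio not unusually high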;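 note: choline stimulus applied at its EC90 after an EC20 pre-addition; B-score computed on integrated fluorescence ratio after choline addition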
CHT PAM: allosterically activates the human high affinity choline transporter | Q9GZV3 | CHT-expressing cells, membrane potential dye, choline EC20; stronger effect = higher value; LV-AA mutant CHT in HEK293 cells | B-score at 10 µM | actives 0.49% (n = 310,000);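 active = initial fluorescence not abnormally high and integrated response B-score, plate-corrected, over 3 SD above library mean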
CHT activ conf: human CHT activation, confirmatory screen; actives 91% (n = 2,500); CHT-expressing cells, membrane potential dye fluorescence (FDSS); % of choline EC20–EC90 response window; HEK293 expressing CHT LV-AA mutant; choline added at its EC20; shares compounds with CHT PAM; activation, % at 10 µM;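 active = primary screen active, with duplicate mean activation above negative control mean plus 3 SD, cut at about 11% in these data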
HEK293 MP dye: activity in parental HEK293 cells lacking CHT | shares compounds with CHT PAM | membrane potential dye fluorescence (FDSS); measured after EC20 choline addition | ratio readout change at 10 µM, hits read low | actives 62% (n = 2,500);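 active = duplicate-averaged ratio beyond 3 SD from buffer wells, up or down, though filed actives are nearly all decreases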
Numbers stand for hits; – = inactive; · = no result given. Hits are enriched below; roughly 2.6% of the tested compounds scored in any of these assays.

SMILES	Rad51 HR inh	Cl transport mod	CHT block	CHT PAM	CHT activ conf	HEK293 MP dye
COc1ccccc1NS(=O)(=O)c1cc([N+](=O)[O-])ccc1N/N=C/c1sc(N2CCOCC2)nc1-c1ccccc1	–	–	–	–	23	–
CSc1ccc(Cl)c(C(=O)OCC(=O)Nc2ccccc2OC(F)F)c1	·	–	–	–	·	·
O=C1CN(C(=O)c2ccccc2[N+](=O)[O-])C(c2ccccc2)c2cc(Br)ccc2N1 (stereo unspecified)	·	·	–	6.68	24.0	–
CC[n+]1c(/C=C/N(C)c2ccccc2)oc2ccc(F)cc21	–	–	–	–	30	-39
CC(Sc1nnc(-c2ccc(Cl)cc2Cl)n1Cc1ccccc1)C(=O)Nc1nccs1 (stereo unspecified)	–	–	–	7.1	35	–
CCCc1cc(=O)oc2cc(OCC(=O)NCCCN3CCOCC3)c(Cl)cc12	·	·	–	–	·	·
CCOC(=O)c1cn(CC2CC2)c2cc(F)c(F)cc2c1=O	·	–	–	8.2	59	-67
COc1cc2c(cc1OC)C(C)=NC1(CCCCC1)C2	–	–	–	9.8	30.0	-43.5
CCOc1ccc(CN(C(=O)c2cc3ccccc3oc2=O)C2CCS(=O)(=O)C2)cc1 (stereo unspecified)	·	–	–	–	·	·
COc1ccc(OC)c2c(C)cc(N3CCCN(C)CC3)nc12	·	–	–	8.01	46.3	-73.8
CC1CCCN(C(=O)C2(NC(=O)Nc3cccc(F)c3)CCCCC2)C1 (stereo unspecified)	–	–	–	–	·	·
CCN(CC(=O)NCc1ccc(F)cc1)Cc1cc(=O)n2ccsc2n1	–	–	–	–	·	·
O=C(Nc1nccs1)c1ncc(Cl)c(Cl)c1Cl	·	·	–	–	·	·
CCN(CC)CCNS(=O)(=O)c1ccc2c3c(cccc13)C(=O)N2	·	·	–	7.4	73	-74
O=C1CN(C(=O)c2c(F)cccc2F)C(c2ccccc2)c2cc(Br)ccc2N1 (stereo unspecified)	·	·	–	–	14.2	–
Cc1ccc(C(C)C)c(OCc2nn(CC(=O)c3ccc(OC(F)F)cc3)c3[n+]2CCCCC3)c1	–	–	–	9.8	–	–
COc1ccccc1NS(=O)(=O)c1cccc(C(=O)NCC(c2ccc(F)cc2)N2CCOCC2)c1 (stereo unspecified)	·	·	–	–	·	·
O=C(NCCN1CCOCC1)Nc1ccc(F)cc1	–	·	–	–	·	·
O=C(COc1ccc(C(=O)c2ccccc2)cc1)NCC1CCCCC1	–	–	–	–	·	·
O=C(CSc1ccc2nnc(-c3ccccn3)n2n1)N1CCOCC1	–	–	–	–	41.6	-35.8
CCN1CCN(c2cc(N3CCN(C(=O)c4ccco4)CC3)c3c4c(onc24)-c2ccccc2C3=O)CC1	·	·	–	–	25	-52
CC(C)c1nc(SCC(=O)Nc2nc3c(s2)CCCC3)c2ccccc2n1	–	·	–	8.97	27.8	–
CCOc1cc(-c2sc(Nc3ccc(CC)cc3)n[n+]2-c2ccccc2)ccc1OC	·	·	–	–	42	–
CC(OC(=O)c1ccc(OCC2CCCO2)cc1)C(=O)N(C)Cc1ccccc1 (stereo unspecified)	·	·	–	–	·	·
Cc1[nH]c(C)c(S(=O)(=O)NCc2ccc(N(C)C)cc2)c1C(=O)N1CCCC1	·	·	–	–	·	·
SMILES	Rad51 HR inh	Cl transport mod	CHT block	CHT PAM	CHT activ conf	HEK293 MP dye
Cc1cc(C)n2nc(C(=O)N/N=C/c3ccco3)nc2n1	–	–	–	7	59	-60
CN(C)CCNc1nc(-c2ccco2)c2c(c1C#N)CC(C)(C)OC2	–	–	–	11	65	-91
CCCCn1c(N)c(N(CCOC)C(=O)c2cc(S(=O)(=O)N3CCCCC3)ccc2C)c(=O)[nH]c1=O	·	·	–	–	·	·
COc1ccc(S(=O)(=O)N2CCOCC2)cc1C(=O)Nc1ccc2c(c1)OCO2	·	·	–	–	·	·
CCOC(=O)c1cnc2c(C(F)(F)F)cccc2c1NCCCN1CCOCC1	·	·	–	–	43	-67
CN(C)S(=O)(=O)c1ccc(N2CCCC2)c(C(=O)NC2(C)CCS(=O)(=O)C2)c1 (stereo unspecified)	·	·	–	–	·	·
COC(=O)c1c(NC(C)=O)sc2c1CCN(Cc1ccccc1)C2	·	·	–	7.2	40	-66
CN1CCN(S(=O)(=O)c2ccc3c4c(cccc24)C(=O)N3)CC1	–	–	–	10	84	-85
[O-]/C(=C(\C(=S)NCc1ccccc1)[n+]1ccccc1)c1ccc(Cl)s1	–	–	–	–	·	·
CC1(C)Cc2c(C#N)c(OCC(=O)c3ccc(Cl)cc3)nc(-c3ccco3)c2CO1	–	–	–	13	–	–
CCOc1cc2c(C#N)c(N3CCNCC3)nc(N)c2c(N)n1	–	–	–	6.47	44.8	-52.6
Cc1cc(C)n(-c2nc3ccccc3nc2N2CCCCCC2)n1	–	–	–	–	17	–
CN1Cc2ccccc2CC1CNCc1c(C(=O)N2CCCC2)nc2ccccn12 (stereo unspecified)	–	·	–	–	·	·
CC1(C)CC(C(CCN(Cc2ccccc2)C(=O)c2ccco2)c2ccc(F)cc2)CCO1 (stereo unspecified)	–	–	–	9.7	56	–
CCOC(=O)C(NC(=O)CC)(Nc1sc2c(c1C(=O)OC)CCN(C)C2)C(F)(F)F (stereo unspecified)	–	·	–	7.5	26	-49
N#C/C(=C\c1c(N2CCCCC2)nc2ccccn2c1=O)C(=O)NC1CCS(=O)(=O)C1 (stereo unspecified)	–	–	–	13	–	-62
CCOC(=O)NC(Nc1sc2c(c1C(=O)OC)CCN(C)C2)(C(F)(F)F)C(F)(F)F	–	–	–	7.6	–	-50
CCOC(=O)c1c(-c2ccccc2)csc1NC(=O)CSc1nncs1	–	–	–	–	28	–
C=CCN1C(=O)CSc2ccc(C(=O)NC(C)c3ccccc3)cc21 (stereo unspecified)	·	·	–	–	·	·
CCCC(=O)N1c2ccccc2C(=C2SC(C(=O)OC)=C(C(=O)OC)S2)C(=S)C1(C)C	–	–	–	–	20	–
O=C(Nc1cccc2c1CCCC2)c1ccccc1Cl	·	·	–	–	·	·
COc1ccc2c(c1)c(C)cc[n+]2Cc1ccccc1	·	·	–	6.73	73.5	-67.4
O=C(O)Cc1sc(NC2CCCCC2)nc1-c1ccc(Cl)cc1	·	·	–	–	·	·
OCCC1CN(Cc2cccn2-c2ccccn2)CCN1C1CCCCC1 (stereo unspecified)	·	–	–	–	·	·
CCCCNc1cc(C)nc(NCc2ccccc2)n1	–	–	–	9.2	33	–
SMILES	Rad51 HR inh	Cl transport mod	CHT block	CHT PAM	CHT activ conf	HEK293 MP dye
COc1ccc(C(=O)CSc2nnc(CNC(=O)c3ccco3)n2C)cc1OC	·	·	–	–	·	·
COc1ccc(CNCCC(c2ccc(OC(C)C)cc2)c2ccccc2OC)cc1 (stereo unspecified)	·	·	–	–	·	·
Cc1nc2ccccn2c1C(=O)N/N=C/c1ccccc1	·	·	–	–	·	·
OCCCNc1ncnc2sc3c(c12)CCN(Cc1ccccc1)C3	·	·	–	6.2	49	-53
Cc1ccc(C)c(N(C)C(=O)c2ccc3c(=O)n4c(nc3c2)CCCCC4)c1	·	·	–	–	·	·
CC(C)(C)c1nc(SCC(=O)Nc2nc3c(s2)CCCC3)c2ccccc2n1	–	–	–	–	·	·

Assay outcomes (PubChem BioAssay)
